ChEMBL document CHEMBL1649562, “Emergence of high levels of extended-spectrum-beta-lactamase-producing gram-negative bacilli in the Asia-Pacific region: data from the Study for Monitoring Antimicrobial Resistance Trends (SMART) program, 2007” (2009)
The source made the active and inactive calls.

Legend:
Klebsiella pneumoniae [1] = assay: Antimicrobial activity against extended spectrum beta-lactamase-deficient Klebsiella pneumoniae assessed as percent susceptible isolates by CLSI method; format: functional
Proteus mirabilis [2] = assay: Antimicrobial activity against Proteus mirabilis assessed as percent susceptible isolates by CLSI method; format: functional
Klebsiella pneumoniae [3] = assay: Antimicrobial activity against extended spectrum beta-lactamase-expressing Klebsiella pneumoniae assessed as percent susceptible isolates by CLSI method; format: functional
Klebsiella oxytoca [4] = assay: Antimicrobial activity against extended spectrum beta-lactamase-deficient Klebsiella oxytoca assessed as percent susceptible isolates by CLSI method; format: functional
Klebsiella aerogenes [5] = assay: Antimicrobial activity against Enterobacter aerogenes assessed as percent susceptible isolates by CLSI method; format: functional
Klebsiella oxytoca [6] = assay: Antimicrobial activity against extended spectrum beta-lactamase-expressing Klebsiella oxytoca assessed as percent susceptible isolates by CLSI method; format: functional
Pseudomonas aeruginosa [7] = assay: Antimicrobial activity against Pseudomonas aeruginosa assessed as percent susceptible isolates by CLSI method; format: functional
Escherichia coli [8] = assay: Antimicrobial activity against extended spectrum beta-lactamase-expressing Escherichia coli assessed as percent susceptible isolates by CLSI method; format: functional
Citrobacter freundii [9] = assay: Antimicrobial activity against Citrobacter freundii assessed as percent susceptible isolates by CLSI method; format: functional
Escherichia coli [10] = assay: Antimicrobial activity against extended spectrum beta-lactamase-deficient Escherichia coli assessed as percent susceptible isolates by CLSI method; format: functional
Enterobacter cloacae [11] = assay: Antimicrobial activity against Enterobacter cloacae assessed as percent susceptible isolates by CLSI method; format: functional
Citrobacter freundii [12] = assay: Antimicrobial activity against Citrobacter freundii assessed as percent susceptible isolates by CLSI method in presence of beta-lactamase inhibitor Sulbactam; format: functional
Summary of the method: (§1)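 Site laboratories identified isolates by their local methods. MICs were read from dehydrated broth microdilution panels, the same panel at all sites, following CLSI procedure. Susceptibility was categorized by CLSI interpretive criteria. QC ran daily at each site with E. coli ATCC 25922, K. pneumoniae ATCC 700603 and P. aeruginosa ATCC 27853.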

Escherichia coli [13] = assay: Antimicrobial activity against extended spectrum beta-lactamase-expressing Escherichia coli assessed as percent susceptible isolates by CLSI method in presence of beta-lactamase inhibitor Sulbactam; format: functional
Summary of the method: (§2)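 ESBL status was assigned when the ceftazidime or cefotaxime MIC fell at least eightfold (three doubling dilutions) with clavulanic acid, compared with the drug alone. Isolates were identified locally at each site. MICs came from uniform dehydrated broth microdilution panels under CLSI procedure, with susceptibility by CLSI criteria. Daily QC used E. coli ATCC 25922, K. pneumoniae ATCC 700603 (ESBL-positive) and P. aeruginosa ATCC 27853.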

Klebsiella oxytoca [14] = assay: Antimicrobial activity against extended spectrum beta-lactamase-expressing Klebsiella oxytoca assessed as percent susceptible isolates by CLSI method in presence of beta-lactamase inhibitor Sulbactam; format: functional; summary of the method: as §2
Enterobacter cloacae [15] = assay: Antimicrobial activity against Enterobacter cloacae assessed as percent susceptible isolates by CLSI method in presence of beta-lactamase inhibitor Sulbactam; format: functional; summary of the method: as §1
Klebsiella aerogenes [16] = assay: Antimicrobial activity against Enterobacter aerogenes assessed as percent susceptible isolates by CLSI method in presence of beta-lactamase inhibitor Sulbactam; format: functional; summary of the method: as §1
Klebsiella pneumoniae [17] = assay: Antimicrobial activity against extended spectrum beta-lactamase-expressing Klebsiella pneumoniae assessed as percent susceptible isolates by CLSI method in presence of beta-lactamase inhibitor Sulbactam; format: functional; summary of the method: as §2
Klebsiella oxytoca [18] = assay: Antimicrobial activity against extended spectrum beta-lactamase-deficient Klebsiella oxytoca assessed as percent susceptible isolates by CLSI method in presence of beta-lactamase inhibitor Sulbactam; format: functional; summary of the method: as §2
Klebsiella pneumoniae [19] = assay: Antimicrobial activity against extended spectrum beta-lactamase-deficient Klebsiella pneumoniae assessed as percent susceptible isolates by CLSI method in presence of beta-lactamase inhibitor Sulbactam; format: functional; summary of the method: as §2
Pseudomonas aeruginosa [20] = assay: Antimicrobial activity against Pseudomonas aeruginosa assessed as percent susceptible isolates by CLSI method in presence of beta-lactamase inhibitor Sulbactam; format: functional, organism-based; summary of the method: as §1
Proteus mirabilis [21] = assay: Antimicrobial activity against Proteus mirabilis assessed as percent susceptible isolates by CLSI method in presence of beta-lactamase inhibitor Sulbactam; format: functional; summary of the method: as §1
Escherichia coli [22] = assay: Antimicrobial activity against extended spectrum beta-lactamase-deficient Escherichia coli assessed as percent susceptible isolates by CLSI method in presence of beta-lactamase inhibitor Sulbactam; format: functional; summary of the method: as §2
Pseudomonas aeruginosa [23] = assay: Antimicrobial activity against Pseudomonas aeruginosa assessed as percent susceptible isolates by CLSI method in presence of beta-lactamase inhibitor tazobactem; format: functional; summary of the method: as §1
Enterobacter cloacae [24] = assay: Antimicrobial activity against Enterobacter cloacae assessed as percent susceptible isolates by CLSI method in presence of beta-lactamase inhibitor tazobactem; format: functional; summary of the method: as §1
Escherichia coli [25] = assay: Antimicrobial activity against extended spectrum beta-lactamase-expressing Escherichia coli assessed as percent susceptible isolates by CLSI method in presence of beta-lactamase inhibitor tazobactem; format: functional; summary of the method: as §2
Klebsiella oxytoca [26] = assay: Antimicrobial activity against extended spectrum beta-lactamase-expressing Klebsiella oxytoca assessed as percent susceptible isolates by CLSI method in presence of beta-lactamase inhibitor tazobactem; format: functional; summary of the method: as §2
Klebsiella aerogenes [27] = assay: Antimicrobial activity against Enterobacter aerogenes assessed as percent susceptible isolates by CLSI method in presence of beta-lactamase inhibitor tazobactem; format: functional; summary of the method: as §1
Escherichia coli [28] = assay: Antimicrobial activity against extended spectrum beta-lactamase-deficient Escherichia coli assessed as percent susceptible isolates by CLSI method in presence of beta-lactamase inhibitor tazobactem; format: functional; summary of the method: as §2
Klebsiella oxytoca [29] = assay: Antimicrobial activity against extended spectrum beta-lactamase-deficient Klebsiella oxytoca assessed as percent susceptible isolates by CLSI method in presence of beta-lactamase inhibitor tazobactem; format: functional; summary of the method: as §2
Klebsiella pneumoniae [30] = assay: Antimicrobial activity against extended spectrum beta-lactamase-deficient Klebsiella pneumoniae assessed as percent susceptible isolates by CLSI method in presence of beta-lactamase inhibitor tazobactem; format: functional; summary of the method: as §2
Klebsiella pneumoniae [31] = assay: Antimicrobial activity against extended spectrum beta-lactamase-expressing Klebsiella pneumoniae assessed as percent susceptible isolates by CLSI method in presence of beta-lactamase inhibitor tazobactem; format: functional; summary of the method: as §2
Proteus mirabilis [32] = assay: Antimicrobial activity against Proteus mirabilis assessed as percent susceptible isolates by CLSI method in presence of beta-lactamase inhibitor tazobactem; format: functional; summary of the method: as §1
Citrobacter freundii [33] = assay: Antimicrobial activity against Citrobacter freundii assessed as percent susceptible isolates by CLSI method in presence of beta-lactamase inhibitor tazobactem; format: functional; summary of the method: as §1

SMILES | Activity (Klebsiella pneumoniae [1]) [%] | Activity (Proteus mirabilis [2]) [%] | Activity (Klebsiella pneumoniae [3]) [%] | Activity (Klebsiella oxytoca [4]) [%] | Activity (Klebsiella aerogenes [5]) [%] | Activity (Klebsiella oxytoca [6]) [%] | Activity (Pseudomonas aeruginosa [7]) | Activity (Escherichia coli [8]) [%] | Activity (Citrobacter freundii [9]) [%] | Activity (Escherichia coli [10]) [%] | Activity (Enterobacter cloacae [11]) [%] | also measured
C[C@@H](O)[C@H]1C(=O)N2C(C(=O)O)=C(S[C@@H]3CN[C@H](C(=O)Nc4cccc(C(=O)O)c4)C3)[C@H](C)[C@H]12 | 99 | 100 | 86 | 100 | 97 | 100 | inactive | 96 | 98 | 100 | 94 | 
NCC[C@H](O)C(=O)N[C@@H]1C[C@H](N)[C@@H](O[C@H]2O[C@H](CN)[C@@H](O)[C@H](O)[C@H]2O)[C@H](O)[C@H]1O[C@H]1O[C@H](CO)[C@@H](O)[C@H](N)[C@H]1O [AMIKACIN] | 99 | 92 | 73 | 100 | 83 | 86 | 85% | 87 | 84 | 98 | 92 | 
CC1(C)S[C@@H]2[C@H](NC(=O)[C@H](N)c3ccccc3)C(=O)N2[C@H]1C(=O)O [AMPICILLIN] |  |  |  |  |  |  |  |  |  |  |  | Activity (Citrobacter freundii [12]): 37%; Activity (Escherichia coli [13]): 5%; Activity (Klebsiella oxytoca [14]): 5%; Activity (Enterobacter cloacae [15]): 17%; Activity (Klebsiella aerogenes [16]): 31%; Activity (Klebsiella pneumoniae [17]): 6%; Activity (Klebsiella oxytoca [18]): 76%; Activity (Klebsiella pneumoniae [19]): 76%; Activity (Pseudomonas aeruginosa [20]): inactive; Activity (Proteus mirabilis [21]): 72%; Activity (Escherichia coli [22]): 43%
CO/N=C(\C(=O)N[C@@H]1C(=O)N2C(C(=O)O)=C(COC(C)=O)CS[C@H]12)c1csc(N)n1 [CEFOTAXIME] | 97 | 77 | 9 | 97 | 48 | 14 | 14% | 5 | 43 | 97 | 49 | 
CO[C@@]1(NC(=O)Cc2cccs2)C(=O)N2C(C(=O)O)=C(COC(N)=O)CS[C@@H]21 [CEFOXITIN] | 87 | 95 | 61 | 97 | 22 | 64 | inactive | 66 | 16 | 89 | 7 | 
CC(C)(O/N=C(\C(=O)N[C@@H]1C(=O)N2C(C(=O)[O-])=C(C[n+]3ccccc3)CS[C@H]12)c1csc(N)n1)C(=O)O [CEFTAZIDIME] | 97 | 89 | 20 | 97 | 46 | 27 | 66% | 29 | 43 | 95 | 53 | 
CO/N=C(\C(=O)N[C@@H]1C(=O)N2C(C(=O)O)=C(CSc3nc(=O)c(O)nn3C)CS[C@H]12)c1csc(N)n1 [CEFTRIAXONE] | 97 | 77 | 10 | 97 | 55 | 9 | 19% | 4 | 45 | 96 | 48 | 
C[C@@H](O)[C@H]1C(=O)N2C(C(=O)O)=C(SCCNC=N)C[C@H]12 [IMIPENEM ANHYDROUS] | 100 | 100 | 97 | 100 | 97 | 100 | 71% | 98 | 100 | 100 | 98 | 
C[C@H]1COc2c(N3CCN(C)CC3)c(F)cc3c(=O)c(C(=O)O)cn1c23.C[C@H]1COc2c(N3CCN(C)CC3)c(F)cc3c(=O)c(C(=O)O)cn1c23.O [LEVOFLOXACIN] | 94 | 84 | 43 | 97 | 83 | 41 | 73% | 21 | 77 | 72 | 79 | 
CCN1CCN(C(=O)N[C@@H](C(=O)N[C@@H]2C(=O)N3[C@@H]2SC(C)(C)[C@@H]3C(=O)O)c2ccccc2)C(=O)C1=O [PIPERACILLIN] |  |  |  |  |  |  |  |  |  |  |  | Activity (Pseudomonas aeruginosa [23]): 81%; Activity (Enterobacter cloacae [24]): 71%; Activity (Escherichia coli [25]): 83%; Activity (Klebsiella oxytoca [26]): 68%; Activity (Klebsiella aerogenes [27]): 69%; Activity (Escherichia coli [28]): 94%; Activity (Klebsiella oxytoca [29]): 100%; Activity (Klebsiella pneumoniae [30]): 94%; Activity (Klebsiella pneumoniae [31]): 57%; Activity (Proteus mirabilis [32]): 97%; Activity (Citrobacter freundii [33]): 71%
